Peptide text beside a SMILES is read from it. * marks the point of attachment. Cbz = O=C(OCc1ccccc1)*
Columns and labels:
[1] = Inhibition of chymotrypsin-like activity of 20S proteasome in human LCL cells after 12 hrs
[2] = system: 20S proteasome beta1 subunit (Homo sapiens); experiment: Inhibition of PGPH catalytic activity of 20S proteasome beta1 in human LCL cells after 12 hrs
[3] = Inhibition of trypsin-like activity of 20S proteasome beta2 from human LCL cells after 30 mins
[4] = Inhibition of trypsin-like activity of 20S proteasome beta 2 in human LCL cells after 12 hrs by in vivo assay
In short: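 LCLs exposed to inhibitor for 12 h at 37 °C. Proteasomes then partially purified and incubated 30 min at 37 °C in activity buffer with Suc-LLVY-AMC (chymotrypsin-like), Boc-LRR-AMC (trypsin-like) or Z-LLE-AMC (postacidic). Fluorescence read at ex 360/em 465 nm.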

[5] = system: 20S proteasome beta1 subunit (Homo sapiens); experiment: Inhibition of PGPH catalytic activity of 20S proteasome beta1 in human LCL cells after 12 hrs by in vivo assay
[6] = system: 20S proteasome beta5 subunit (Homo sapiens); experiment: Inhibition of chymotrypsin-like activity of 20S proteasome beta5 in human LCL cells after 12 hrs by in vivo assay
[7] = Cytotoxicity against human LCL cells at 10 uM after 3 days by trypan blue exclusion assay; assay type: cell-based; conditions: 72 h
In short: (§1)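 LCL and Burkitt's lymphoma JiJoye cells seeded in duplicate at 50 × 10³ cells/mL in medium with 10% FCS. Exposed to 0.1–10 μM compound or medium alone. Viability and proliferation followed for 3 days by Trypan blue exclusion and cell counting.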

JIYOYE = experiment: Cytotoxicity against human Jijoye cells at 10 uM after 3 days by trypan blue exclusion assay; assay type: cell-based; conditions: 72 h
In short: as §1

Row | Structure (SMILES) | IC50 [1] | IC50 [2] | IC50 [3] | IC50 [4] | IC50 [5] | IC50 [6] | Activity [7] | Activity (JIYOYE)
1 | CC(C)C[C@@H](/C=C/C(=O)n1cccc1)NC(=O)[C@H](CC(C)C)NC(=O)[C@H](CC(C)C)NC(=O)CCCCCNC(=O)OCc1ccccc1 | > 10 µM | 0.155 µM | > 10 µM |  |  |  |  | 
2 | CC(C)C[C@@H](/C=C/C(=O)n1cccc1)NC(=O)[C@H](CC(C)C)NC(=O)[C@H](CC(C)C)NC(=O)CCCCCCCNC(=O)OCc1ccccc1 | > 10 µM | 0.062 µM | > 10 µM | > 10 µM | 0.116 µM | > 10 µM |  | 
3 | CC(C)C[C@@H](/C=C/C(=O)n1cccc1)NC(=O)[C@H](CO)NC(=O)[C@@H](NC(=O)CCCCCNC(=O)OCc1ccccc1)C(C)C | > 10 µM | 0.097 µM | > 10 µM | > 10 µM | 0.147 µM | > 10 µM |  | 
4 | CC(C)C[C@@H](/C=C/C(=O)n1cccc1)NC(=O)[C@H](CO)NC(=O)[C@@H](NC(=O)CCCCCCCNC(=O)OCc1ccccc1)C(C)C | 5.08 µM | 0.036 µM | > 10 µM | > 10 µM | 0.058 µM | > 10 µM | Not Active | Not Active
5 | CC(C)C[C@@H](/C=C/C(=O)n1cccc1)NC(=O)[C@H](CC(C)C)NC(=O)[C@H](CC(C)C)NC(=O)OCc1ccccc1 | 7.89 µM | 0.091 µM | > 10 µM |  |  |  |  | 
6 | Cc1c(O)cccc1C(=O)N[C@@H](CC(C)C)C(=O)N[C@@H](CC(C)C)C(=O)N[C@H](/C=C/C(=O)n1cccc1)CC(C)C | 3.63 µM | 0.065 µM | > 10 µM | > 10 µM | 0.135 µM | 5.6 µM | Not Active | Not Active
7 | CC(C)C[C@@H](/C=C/C(=O)n1cccc1)NC(=O)[C@H](CO)NC(=O)[C@@H](NC(=O)OCc1ccccc1)C(C)C | > 10 µM | 0.122 µM | > 10 µM |  |  |  |  | 
8 | Cc1c(O)cccc1C(=O)N[C@H](C(=O)N[C@@H](CO)C(=O)N[C@H](/C=C/C(=O)n1cccc1)CC(C)C)C(C)C | > 10 µM | 0.178 µM | > 10 µM |  |  |  |  | 
9 | CC[C@H](C)[C@H](NC(=O)[C@H]([C@@H](C)CC)N(C)C(C)=O)C(=O)N[C@H](C(=O)N[C@@H](CC(C)C)C(=O)[C@@]1(C)CO1)[C@@H](C)O [EPOXOMYCIN] | 0.005 µM |  |  |  |  |  |  | 
10 | CC(C)C[C@@H](C=O)NC(=O)[C@H](CC(C)C)NC(=O)[C@H](CC(C)C)NC(=O)OCc1ccccc1 [MG-132] (Cbz-Leu-Leu-Leu-aldehyde) | 0.002 µM |  | 1.08 µM |  |  |  |  | 

— ChEMBL document CHEMBL1240495, “Alpha,beta-unsaturated N-acylpyrrole peptidyl derivatives: new proteasome inhibitors” (J Med Chem, 2010)
